ChEMBL document CHEMBL1133253, “Improved antibacterial activities of coumarin antibiotics bearing 5',5'-dialkylnoviose: biological activity of RU79115” (Bioorg Med Chem Lett, 2000)
In brackets after ≈: the same amount, converted by molar mass.

What was measured:
Enterococcus [1] = assay: Minimum inhibitory concentration evaluated against enterococci species resistant to vancomycin [65]*; assay type: functional
Enterococcus [2] = assay: Minimum inhibitory concentration evaluated against enterococci species resistant to vancomycin and teicoplanin [17]*; assay type: functional
Enterococcus [3] = assay: Minimum inhibitory concentration evaluated against enterococci species susceptible to vancomycin [26]*; assay type: functional
Enterococcus [4] = assay: In vitro anti-enterococcal activity against enterococci species resistant to vancomycin [65]* expressed as geometric mean; assay type: functional
Enterococcus [5] = assay: In vitro anti-enterococcal activity against enterococci species resistant to vancomycin and teicoplanin [17]* expressed as geometric mean; assay type: functional
Enterococcus [6] = assay: In vitro anti-enterococcal activity against enterococci species susceptible to vancomycin [26]* expressed as geometric mean; assay type: functional
Mus musculus [7] = assay: Minimum inhibitory concentration of the subcutaneously administered compound evaluated against Staphylococcus aureus HT-18 strain in mice; assay type: functional
Mus musculus [8] = assay: Minimum inhibitory concentration of the subcutaneously administered compound evaluated against […] A1UC1 strain in mice; assay type: functional
Mus musculus [9] = assay: Minimum inhibitory concentration of the subcutaneously administered compound evaluated against vancomycin resistant Enterococci faecium D3AP9 strain in mice; assay type: functional
Mus musculus [10] = assay: Minimum inhibitory concentration of the subcutaneously administered compound evaluated against Enterococci faecalis D2HT6 strain in mice; assay type: functional
Mus musculus [11] = assay: Minimum inhibitory concentration of the subcutaneously administered compound evaluated against Enterococci faecium D3HT7 strain in mice; assay type: functional
Mus musculus [12] = assay: Minimum inhibitory concentration of the subcutaneously administered compound evaluated against […] B1HT3 strain in mice; assay type: functional
Mus musculus [13] = assay: Minimum inhibitory concentration of the subcutaneously administered compound evaluated against Staphylococcus aureus GR56 strain resistant to oxacillin in mice; assay type: functional
Mus musculus [14] = assay: Minimum inhibitory concentration of the subcutaneously administered compound evaluated against vancomycin resistant Enterococci faecium D3HM4 strain in mice; assay type: functional
Mus musculus [15] = assay: Minimum inhibitory concentration of the subcutaneously administered compound evaluated against vancomycin resistant Enterococci faecium D3HT12 strain in mice; assay type: functional
Mus musculus [16] = assay: Protective dose of subcutaneously administered compound against intraperitoneally-induced septicaemia model ([…] B1HT3 strain) in murine; assay type: functional; settings: sc, read-out: PD50
Summary of the method: (§1)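 Murine septicaemia was induced by intraperitoneal infection, and the compound was given subcutaneously. PD50 was derived by probit analysis.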

Mus musculus [17] = assay: Protective dose of subcutaneously administered compound against intraperitoneally-induced septicaemia model (Staphylococcus aureus GR56 strain resistant to oxacillin) in murine; assay type: functional; settings: sc, read-out: PD50; summary of the method: as §1
Mus musculus [18] = assay: Protective dose of subcutaneously administered compound against intraperitoneally-induced septicaemia model (Staphylococcus aureus HT18) in murine; assay type: functional; settings: sc, read-out: PD50; summary of the method: as §1
pneumococci = assay: In vitro anti-streptococcal activity against pneumococci resistant to penicillin [29]* expressed as geometric mean; assay type: functional
[19] = Minimum inhibitory concentration evaluated against pneumococci resistant to penicillin [29]*; assay type: functional
Staphylococcus sp. [20] = assay: Minimum inhibitory concentration evaluated against Staphylococcus species [91]*; assay type: functional
Summary of the method: (§2)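 Two-fold agar dilution MIC, in µg/mL, against Staphylococcus panels grouped by resistance phenotype (oxacillin and/or ofloxacin resistant). Per-panel values are reported as the geometric mean and MIC90 across strains; the strain count per panel is given in brackets.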

Staphylococcus sp. [21] = assay: Minimum inhibitory concentration evaluated against Staphylococcus species resistant to ofloxacin [59]*; assay type: functional; summary of the method: as §2
Staphylococcus sp. [22] = assay: Minimum inhibitory concentration evaluated against Staphylococcus species resistant to oxacillin [66]*; assay type: functional; summary of the method: as §2
Staphylococcus sp. [23] = assay: Minimum inhibitory concentration evaluated against Staphylococcus species resistant to oxacillin and ofloxacin [47]*; assay type: functional; summary of the method: as §2
Streptococcus sp. [24] = assay: In vitro anti-streptococcal activity against Streptococci species (viridans) [25]* expressed as geometric mean; assay type: functional
Streptococcus sp. [25] = assay: In vitro anti-streptococcal activity against Streptococci species [38]* expressed as geometric mean; assay type: functional
Streptococcus sp. [26] = assay: Minimum inhibitory concentration evaluated against Streptococci species (viridans) [25]*; assay type: functional
Streptococcus sp. [27] = assay: Minimum inhibitory concentration evaluated against Streptococci species [38]*; assay type: functional
Staphylococcus sp. [28] = assay: In vitro anti-staphylococcal activity against Staphylococcus species resistant to ofloxacin [59]* expressed as geometric mean; assay type: functional; summary of the method: as §2
Staphylococcus sp. [29] = assay: In vitro anti-staphylococcal activity against Staphylococcus species resistant to oxacillin [66]* expressed as geometric mean; assay type: functional; summary of the method: as §2
Staphylococcus sp. [30] = assay: In vitro anti-staphylococcal activity against Staphylococcus species resistant to oxacillin and ofloxacin[47]* expressed as geometric mean; assay type: functional; summary of the method: as §2
Mus musculus [31] = assay: Protective dose of subcutaneously administered compound against intraperitoneally-induced septicaemia model (vancomycin resistant Enterococci faecium D3HT12 strain ) in murine; assay type: functional; settings: sc, read-out: PD50; summary of the method: as §1
Mus musculus [32] = assay: Protective dose of subcutaneously administered compound against intraperitoneally-induced septicaemia model (Enterococci faecalis D2HT6 strain) in murine; assay type: functional; settings: sc, read-out: PD50; summary of the method: as §1
Mus musculus [33] = assay: Protective dose of subcutaneously administered compound against intraperitoneally-induced septicaemia model (Enterococci faecium D3HT7 strain ) in murine; assay type: functional; settings: sc, read-out: PD50; summary of the method: as §1
Mus musculus [34] = assay: Protective dose of subcutaneously administered compound against intraperitoneally-induced septicaemia model ([…] A1UC1 strain) in murine; assay type: functional; settings: sc, read-out: PD50; summary of the method: as §1
Mus musculus [35] = assay: Protective dose of subcutaneously administered compound against intraperitoneally-induced septicaemia model (vancomycin resistant Enterococci faecium D3AP9 strain ) in murine; assay type: functional; settings: sc, read-out: PD50; summary of the method: as §1
Mus musculus [36] = assay: Protective dose of subcutaneously administered compound against intraperitoneally-induced septicaemia model (vancomycin resistant Enterococci faecium D3HM3 strain ) in murine; assay type: functional; settings: sc, read-out: PD50; summary of the method: as §1
Mus musculus [37] = assay: Protective dose of subcutaneously administered compound against intraperitoneally-induced septicaemia model (vancomycin resistant Enterococci faecium D3HM4 strain ) in murine; assay type: functional; settings: sc, read-out: PD50; summary of the method: as §1
Staphylococcus sp. [38] = assay: In vitro anti-staphylococcal activity against Staphylococcus species [91]* expressed as geometric mean; assay type: functional
Summary of the method: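 Two-fold agar-dilution MICs (µg/mL) were run on a panel of staphylococcal isolates and summarised as the geometric mean across strains.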

Mus musculus [39] = assay: Minimum inhibitory concentration of the subcutaneously administered compound evaluated against Staphylococcus aureus HT-18 strain in mice (SC); assay type: functional
Mus musculus [40] = assay: Minimum inhibitory concentration of the subcutaneously administered compound evaluated against Enterococci faecium D3HT7 strain in mice (po); assay type: functional
Mus musculus [41] = assay: Minimum inhibitory concentration of the subcutaneously administered compound evaluated against Streptococcus pyogenes A1UC1 strain in mice (po); assay type: functional
Mus musculus [42] = assay: Minimum inhibitory concentration of the subcutaneously administered compound evaluated against […] B1HT3 strain in mice (po); assay type: functional
Mus musculus [43] = assay: Minimum inhibitory concentration of the subcutaneously administered compound evaluated against vancomycin resistant Enterococci faecium D3HM4 strain in mice (po); assay type: functional
Mus musculus [44] = assay: Minimum inhibitory concentration of the subcutaneously administered compound evaluated against vancomycin resistant Enterococci faecium D3HT12 strain in mice (po); assay type: functional
Mus musculus [45] = assay: Protective dose of subcutaneously administered compound against intraperitoneally-induced septicaemia model (Streptococcus pyogenes A1UC1 strain) in murine; assay type: functional; settings: sc, read-out: PD50; summary of the method: as §1
Mus musculus [46] = assay: Minimum inhibitory concentration of the subcutaneously administered compound evaluated against vancomycin resistant Enterococci faecium D3AP9 strain in mice (po); assay type: functional
Mus musculus [47] = assay: Minimum inhibitory concentration of the subcutaneously administered compound evaluated against vancomycin resistant Enterococci faecium D3HM3 strain in mice (po); assay type: functional
Mus musculus [48] = assay: Minimum inhibitory concentration of the subcutaneously administered compound evaluated against Staphylococcus aureus GR56 strain resistant to oxacillin in mice (sc)

CC(=O)NC[C@H]1CN(c2ccc(N3CCN(C(=O)CO)CC3)c(F)c2)C(=O)O1 [EPEREZOLID]
MIC90 (Enterococcus [1]): 1.2 µg/mL (≈ 3.04 µM) | MIC90 (Enterococcus [2]): 1.2 µg/mL (≈ 3.04 µM) | MIC90 (Enterococcus [3]): 0.6 µg/mL (≈ 1.52 µM) | GM (Enterococcus [4]): 0.72 | GM (Enterococcus [5]): 0.43 | GM (Enterococcus [6]): 0.51 | MIC (Mus musculus [7]): 0.6 µg/mL (≈ 1.52 µM) | MIC (Mus musculus [8]): < 0.15 µg/mL | MIC (Mus musculus [9]): 1.2 µg/mL (≈ 3.04 µM) | MIC (Mus musculus [10]): 0.6 µg/mL (≈ 1.52 µM) | MIC (Mus musculus [11]): 0.6 µg/mL (≈ 1.52 µM) | MIC (Mus musculus [12]): 0.6 µg/mL (≈ 1.52 µM) | MIC (Mus musculus [13]): 1.2 µg/mL (≈ 3.04 µM) | MIC (Mus musculus [14]): 0.3 µg/mL (≈ 0.761 µM) | MIC (Mus musculus [15]): 0.3 µg/mL (≈ 0.761 µM) | ED50 (Mus musculus [16]): > 50 mg/kg | ED50 (Mus musculus [17]): 5 mg/kg | ED50 (Mus musculus [18]): 20 mg/kg | GM (pneumococci): 0.25 | MIC90 [19]: 0.3 µg/mL (≈ 0.761 µM) | MIC90 (Staphylococcus sp. [20]): 1.2 µg/mL (≈ 3.04 µM) | MIC90 (Staphylococcus sp. [21]): 1.2 µg/mL (≈ 3.04 µM) | MIC90 (Staphylococcus sp. [22]): 1.2 µg/mL (≈ 3.04 µM) | MIC90 (Staphylococcus sp. [23]): 1.2 µg/mL (≈ 3.04 µM) | GM (Streptococcus sp. [24]): 0.39 | GM (Streptococcus sp. [25]): 0.52 | MIC90 (Streptococcus sp. [26]): 1.2 µg/mL (≈ 3.04 µM) | MIC90 (Streptococcus sp. [27]): 0.6 µg/mL (≈ 1.52 µM) | GM (Staphylococcus sp. [28]): 0.71 | GM (Staphylococcus sp. [29]): 0.73 | GM (Staphylococcus sp. [30]): 0.72 | ED50 (Mus musculus [31]): 1.5 mg/kg | ED50 (Mus musculus [32]): 6.4 mg/kg | ED50 (Mus musculus [33]): 3 mg/kg | ED50 (Mus musculus [34]): 22.8 mg/kg | ED50 (Mus musculus [35]): 8.7 mg/kg | ED50 (Mus musculus [36]): 2.8 mg/kg | ED50 (Mus musculus [37]): 27.2 mg/kg | GM (Staphylococcus sp. [38]): 0.74

CN[C@H](CC(C)C)C(=O)N[C@H]1C(=O)N[C@@H](CC(N)=O)C(=O)N[C@H]2C(=O)N[C@H]3C(=O)N[C@H](C(=O)N[C@H](C(=O)O)c4cc(O)cc(O)c4-c4cc3ccc4O)[C@H](O)c3ccc(c(Cl)c3)Oc3cc2cc(c3O[C@@H]2O[C@H](CO)[C@@H](O)[C@H](O)[C@H]2O[C@H]2C[C@](C)(N)[C@H](O)[C@H](C)O2)Oc2ccc(cc2Cl)[C@H]1O [VANCOMYCIN]
MIC90 (Enterococcus [1]): > 20 µg/mL | MIC90 (Enterococcus [2]): > 20 µg/mL | MIC90 (Enterococcus [3]): 0.6 µg/mL (≈ 0.414 µM) | GM (Enterococcus [4]): 23.7 | GM (Enterococcus [5]): 36.9 | GM (Enterococcus [6]): 0.75 | MIC (Mus musculus [39]): 1.2 µg/mL (≈ 0.828 µM) | MIC (Mus musculus [10]): 2.5 µg/mL (≈ 1.73 µM) | MIC (Mus musculus [40]): 2.5 µg/mL (≈ 1.73 µM) | MIC (Mus musculus [41]): 0.6 µg/mL (≈ 0.414 µM) | MIC (Mus musculus [42]): 0.3 µg/mL (≈ 0.207 µM) | MIC (Mus musculus [43]): > 40 µg/mL | MIC (Mus musculus [44]): > 40 µg/mL | ED50 (Mus musculus [45]): < 1.5 mg/kg | ED50 (Mus musculus [16]): 17.2 mg/kg | ED50 (Mus musculus [17]): 4 mg/kg | ED50 (Mus musculus [18]): 7.8 mg/kg | GM (pneumococci): 0.24 | MIC90 [19]: 0.3 µg/mL (≈ 0.207 µM) | MIC90 (Staphylococcus sp. [20]): 2.5 µg/mL (≈ 1.73 µM) | MIC90 (Staphylococcus sp. [21]): 2.5 µg/mL (≈ 1.73 µM) | MIC90 (Staphylococcus sp. [22]): 2.5 µg/mL (≈ 1.73 µM) | MIC90 (Staphylococcus sp. [23]): 2.5 µg/mL (≈ 1.73 µM) | GM (Streptococcus sp. [24]): 0.4 | GM (Streptococcus sp. [25]): 0.35 | MIC90 (Streptococcus sp. [26]): 0.6 µg/mL (≈ 0.414 µM) | MIC90 (Streptococcus sp. [27]): 0.6 µg/mL (≈ 0.414 µM) | ED50 (Mus musculus [31]): > 50 mg/kg | ED50 (Mus musculus [32]): 16.7 mg/kg | ED50 (Mus musculus [33]): 8.7 mg/kg | ED50 (Mus musculus [35]): > 50 mg/kg | ED50 (Mus musculus [36]): > 50 mg/kg | ED50 (Mus musculus [37]): > 50 mg/kg | MIC (Mus musculus [46]): > 40 µg/mL | MIC (Mus musculus [47]): > 40 µg/mL | MIC (Mus musculus [48]): 1.2 µg/mL (≈ 0.828 µM)
